Measurements: the EternaBench riboswitch data

Test system: MS2 coat protein
Experiment: apparent Kd, MS2 coat protein; higher = weaker binding; RNA-MaP array; FMN 200 µM where present
In short: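 Stalled E. coli RNA polymerase transcribed the designs on Illumina sequencing-chip clusters. SNAP-549-labelled MS2 coat protein was titrated from 0.7 or 1.5 nM, doubling to 3 µM, without and then with constant ligand, in 100 mM Tris-HCl pH 7.5, 80 mM KCl, 4 mM MgCl2, BSA, DTT, yeast tRNA and Tween-20. Per-cluster binding curves were fitted to green signal normalised to red-channel RNA signal and control-cluster median Fmax. The apparent Kd is the median of the filtered fits.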

[1] = designed as: OFF switch for flavin mononucleotide, no ligand
[2] = ligand present: flavin mononucleotide, designed as: OFF switch for flavin mononucleotide
[3] = designed as: ON switch for flavin mononucleotide, no ligand
[4] = ligand present: flavin mononucleotide, designed as: ON switch for flavin mononucleotide

Sequence: UUAUUUUGUCAAGGAUAUGUAUUAUUGAUUUGAAAACAUGAGGAUCACCCAUGUAUAUGGUGGGAACAGAAGGUGAAUGGUGAA
- apparent Kd [1]: 194 nM
- apparent Kd [2]: 215 nM

Sequence: GUCUUACAUGAGGAUCACCCAUGUGAGGAUAUGGUUUCGCUGGCCGUAGCCAGUGGAACCAGAAGGCGCAUGAU
- apparent Kd [1]: 25.7 nM
- apparent Kd [2]: 44.9 nM

Sequence: GCGUCUUAGUAGAAGGGACAUCGGCUGGUAAGCAUCAUCUCCUUCUCACAUGAGGAUCACCCAUGUCAGGAUAUACUAAGAUGC
- apparent Kd [1]: 11.5 nM
- apparent Kd [2]: 43.1 nM

Sequence: AAGGUGUAAGGAUAUGCUGCUCGUCACUUGCGUGAUGAGUAGCAGAAGGUACAUGAGGAUCACCCAUGUAAAAA
- apparent Kd [1]: 27.9 nM
- apparent Kd [2]: 34.6 nM

Sequence: CCGGAAACGGGUAGCUGACAUGAGGAUCACCCAUGUGAAUCACAGGAUAUGGAUCCUAAUUGGAUCCAGAAGGGUGUCAGCUAC
- apparent Kd [3]: 1020 nM
- apparent Kd [4]: 125 nM

Sequence: ACAUGAGGAUCACCCAUGUUCACAUAGGAUAUUGAUUUUAUUGGUUUUAGAAUAGUAAUUAACCUCAAGAAGGAUGCCAGUUCU
- apparent Kd [3]: 14 nM
- apparent Kd [4]: 11.2 nM

Sequence: CCAUCGAGUGUGAGGAUAUGCUGGUCCUUGGAUCAGCAGAAGGCACAUGAGGAUCACCCAUGUGGAGACGGUGG
- apparent Kd [1]: 60.1 nM
- apparent Kd [2]: 286 nM

Sequence: GCCAUCGUAUGAGGAUAUGGCACCGCAACGGUGCCAGAAGGCAUGUCAAUAGACAUGAGGAUCACCCAUGUGUUAUCGAUGGCA
- apparent Kd [3]: 153 nM
- apparent Kd [4]: 13.9 nM

Sequence: UUUUUAUAAGAGAAGGAGGACUUCAUGAGGAUCACCCAUGUGUUAGUACUUAGGAUAUUUGAUAACAUGAGGAUCACCCAUGUC
- apparent Kd [3]: 31.4 nM
- apparent Kd [4]: 28.1 nM

Sequence: UAUGGUUAAGUCAGGAUAUGCUCGUAGAGGUCUAUGCAGAAGGGACAUGAGGAUCACCCAUGUAAGGUCGUGUU
- apparent Kd [1]: 39.9 nM
- apparent Kd [2]: 66.3 nM

Sequence: ACUUUCAUUGUGAGGAUAUGCCCAAAUAAAAGCGGGCAGAAGGCACAUGAGGAUCACCCAUGUCCUGCGGUUAU
- apparent Kd [1]: 34.6 nM
- apparent Kd [2]: 394 nM

Sequence: GACUCGCGCACAGGAUAUCCACGGAGCGGACGCGGAGAAGGGUGACAUGAGGAUCACCCAUGUACGUGAGUCUAGAUCACUUCC
- apparent Kd [3]: 76.8 nM
- apparent Kd [4]: 22.5 nM

Sequence: GUCAGCUCGUGAGGAUAUACAUGUGCUGGAGACAGCACUAAUUAAUUCACAUGAGGAUCACCCAUGUAGAAGGCACGAGCUGAU
- apparent Kd [1]: 16.2 nM
- apparent Kd [2]: 19.6 nM

Sequence: GGGCCGGUGGAGAAGGAGCUCACGUAACGUAGGCUAGGAUAUCCACAUGAGGAUCACCCAUGUGGGAAUAUCUGAUUUUCACAG
- apparent Kd [1]: 4.01 nM
- apparent Kd [2]: 4.88 nM

Sequence: UUAAACGCAGGAUAUACAUUUUUUUUAUUAUCCUCAUAAAUACAUGAGGAUCACCCAUGUAGAAGGGCGAAAUU
- apparent Kd [1]: 239 nM
- apparent Kd [2]: 210 nM

Sequence: CACGUCUGAGGAUAUCGUUUUUUGUACAUGAGGAUCACCCAUGUCCAAUUUUGUAUAUUACGAGAAGGCAGUGGAA
- apparent Kd [1]: 12.9 nM
- apparent Kd [2]: 19.7 nM

Sequence: CGCUGCCACGCAGGAUAUGCAUUGGAUUACAAUGCAGAAGGGCGAUUACAUGAGGAUCACCCAUGUGUCGGCAGUGAAGAAGAG
- apparent Kd [3]: 657 nM
- apparent Kd [4]: 44.9 nM

Sequence: GACAUGAGGAUCACCCAUGUACAUGAGGAUCACCCAUGUUCUGAGGAUAUAGAUGAGGAUCACCUCUAGAAGGCAGCGCGCGCG
- apparent Kd [1]: 251 nM
- apparent Kd [2]: 202 nM

Sequence: UGAUACAUGAGGGUCUCCCAUGACAUGAGGAUCACCCAUGUGCAGGAUAUACGUGUGAUGAUAUAGUAGAAGGGCAGUCUAUGU
- apparent Kd [1]: 449 nM
- apparent Kd [2]: 537 nM

Sequence: UGGUACAAGGGAGGAUAUGGGAAGAUACAUGAGGAUCACCCAUGUUUAAGAAUGCCGAGAGGCAACUAGAAGGCCCUAGUACCU
- apparent Kd [3]: 506 nM
- apparent Kd [4]: 20.4 nM

Sequence: GCCUUACAUGAGGAUCACCCAUGUCAGGAUAUGUCAGAGUAGGUAAAACACCACUCUAAUAGAAGGGACAUGCA
- apparent Kd [1]: 16.8 nM
- apparent Kd [2]: 28.6 nM

Sequence: UGUCGGAGCAGAGGAUAUUACAUGAGGAUCACCCAUGUAUGAACCAAUAGCUGGAAACAGCAAUGUAAGAAGGCUUCUCCGACA
- apparent Kd [1]: 7.13 nM
- apparent Kd [2]: 45.9 nM

Sequence: AACCACCGCACGGACACGUCGAGUCAGGAUAUACAUGAGGAUCACCCAUGUGAAGGCCGGCUCAUGUAGAAGGGACAGGCGUUG
- apparent Kd [1]: 11.4 nM
- apparent Kd [2]: 15.7 nM
